This note sets out measurements from ChEMBL document CHEMBL1154740, “Efficient microwave combinatorial synthesis of novel indolic arylpiperazine derivatives as serotoninergic ligands” (Eur J Med Chem, 2010).

The target of assay [1] is T1, 5-hydroxytryptamine receptor 2C (Rattus norvegicus, UniProt P08909).
T1 sequence (P08909 whole entry): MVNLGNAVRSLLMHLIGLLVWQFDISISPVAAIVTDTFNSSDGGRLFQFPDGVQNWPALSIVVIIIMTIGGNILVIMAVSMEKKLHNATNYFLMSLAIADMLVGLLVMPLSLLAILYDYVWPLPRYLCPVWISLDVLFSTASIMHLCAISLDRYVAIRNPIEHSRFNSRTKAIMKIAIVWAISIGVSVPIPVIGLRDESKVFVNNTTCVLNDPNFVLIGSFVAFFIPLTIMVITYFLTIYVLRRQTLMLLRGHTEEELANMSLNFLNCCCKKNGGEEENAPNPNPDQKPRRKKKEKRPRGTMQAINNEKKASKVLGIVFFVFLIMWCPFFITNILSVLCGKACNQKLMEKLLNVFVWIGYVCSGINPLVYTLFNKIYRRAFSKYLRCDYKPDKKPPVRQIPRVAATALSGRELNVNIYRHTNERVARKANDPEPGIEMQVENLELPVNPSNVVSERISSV
The assay is described as follows: Displacement of [3H]mesulergine from 5HT2C in Sprague-Dawley rat brain cortex by liquid scintillation counting. The conditions noted are these: read-out: Ki. In outline:
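Frontal cortex of male Sprague–Dawley rats (180–220 g), in 50 mM Tris-HCl, 0.5 mM EDTA, 10 mM MgCl2, pH 7.4, plus 0.1% ascorbate and pargyline. Triplicate 2.0 mL assays: 5-HT2A with 5 mg tissue and 0.4 nM [3H]ketanserin; 5-HT2C with 10 mg tissue and 1 nM [3H]mesulergine. 15 min at 37 °C, PEI-soaked filters. IC50 from six concentrations converted to Ki (Cheng–Prusoff).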
On the technique in general: Displacement assays read how much labelled ligand stays bound in the presence of the test substance.

Assay [2] deals with T2, 5-hydroxytryptamine receptor 1A (Rattus norvegicus, UniProt P19327).
T2 sequence (P19327 whole entry): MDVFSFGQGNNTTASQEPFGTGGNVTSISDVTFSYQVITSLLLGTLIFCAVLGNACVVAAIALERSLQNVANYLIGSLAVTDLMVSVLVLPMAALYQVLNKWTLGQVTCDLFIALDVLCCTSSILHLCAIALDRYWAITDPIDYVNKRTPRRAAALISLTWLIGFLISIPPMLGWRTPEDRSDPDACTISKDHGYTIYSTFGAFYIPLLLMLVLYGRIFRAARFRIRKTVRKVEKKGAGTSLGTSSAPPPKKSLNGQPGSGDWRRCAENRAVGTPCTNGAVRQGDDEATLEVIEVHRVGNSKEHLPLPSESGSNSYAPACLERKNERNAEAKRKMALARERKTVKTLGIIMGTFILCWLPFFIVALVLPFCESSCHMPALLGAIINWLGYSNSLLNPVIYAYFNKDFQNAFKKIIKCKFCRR
The assay is described as follows: Displacement of [3H]8OH-DPAT from 5HT1A in Sprague-Dawley rat brain cortex by liquid scintillation counting. The conditions noted are these: read-out: Ki. In outline: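 Male Sprague–Dawley rat (180–220 g) cerebral cortex membranes, washed and preincubated 10 min at 37 °C, in Tris–HCl pH 7.7 with pargyline, 4 mM CaCl2, 0.1% ascorbate. [3H]-8-OH-DPAT at 0.1 nM final, 30 min at 37 °C, GF/B filtration. Nonspecific binding defined with 5-HT. Six concentrations in triplicate; IC50 converted to Ki by Cheng–Prusoff using Scatchard KD.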

For another assay, the target named is D(1A) dopamine receptor (Rattus norvegicus, UniProt P18901). As to the kind of experiment: Displacement of [3H]SCH23390 from dopamine D1 in rat striatum by liquid scintillation counting. Put shortly:
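Rat corpora striata membranes in 50 mM Tris–HCl with 120 mM NaCl, 5 mM KCl, 2 mM CaCl2, 1 mM MgCl2, 0.1% ascorbic acid, pargyline, pH 7.1 at 37 °C; 3 mg fresh tissue per tube. [3H]SCH-23390 at 0.4 nM final, 15 min at 37 °C, GF/B filtration. Nonspecific binding defined with piflutixol. Ki from IC50 via Cheng–Prusoff.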

D(1A) dopamine receptor, sequence (P18901 whole entry): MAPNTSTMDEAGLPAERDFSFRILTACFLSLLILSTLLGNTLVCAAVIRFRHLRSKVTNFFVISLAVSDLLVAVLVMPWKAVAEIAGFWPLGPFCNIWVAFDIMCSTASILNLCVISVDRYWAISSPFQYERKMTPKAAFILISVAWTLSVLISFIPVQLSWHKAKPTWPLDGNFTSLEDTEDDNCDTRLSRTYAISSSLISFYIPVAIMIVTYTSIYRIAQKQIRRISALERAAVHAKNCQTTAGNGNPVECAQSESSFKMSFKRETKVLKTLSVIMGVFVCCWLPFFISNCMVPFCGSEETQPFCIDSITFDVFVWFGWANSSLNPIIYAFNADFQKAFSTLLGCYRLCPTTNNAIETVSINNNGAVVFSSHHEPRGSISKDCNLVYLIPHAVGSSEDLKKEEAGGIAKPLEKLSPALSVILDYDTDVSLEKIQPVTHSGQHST

As to `CCOC(=O)c1cc2cc(OCCCN3CCN(c4ccc(OC)cc4)CC3)ccc2[nH]1`, the inhibition constant (Ki) in assay [1] is 0.0504 µM; in assay [2] it was 10 µM; on D(1A) dopamine receptor, “Not Active”.

Consider `CCOC(=O)c1cc2cc(OCCCN3CCN(c4cccc(Cl)c4)CC3)ccc2[nH]1`, for which the inhibition constant Ki in assay [1] is 0.00128 µM; in assay [2], 0.039 µM; at D(1A) dopamine receptor (read-out: Ki) it was 1.07 µM.

Turning to `CCOC(=O)c1cc2cc(OCCCN3CCN(Cc4ccc5c(c4)OCO5)CC3)ccc2[nH]1`, the Ki in assay [1] was 0.0436 µM; in assay [2] it was 10 µM; at D(1A) dopamine receptor (read-out: Ki), 10 µM.

As usually defined, the Ki is the equilibrium dissociation constant of an inhibitor or competing ligand from its target.
